We go through 1 molecule from ChEMBL document CHEMBL3596119, “Synthesis and biological characterization of a promising F-18 PET tracer for vesicular acetylcholine transporter” (Bioorg Med Chem, 2015).

Data set [1] concerns Rattus norvegicus. Kind of data set: Biodistribution in Sprague-Dawley rat total brain at 2.2 MBq/120 uL, iv after 30 mins by gamma counting. As to conditions: in vivo, 0.5 h; call rule not given here. In kind it is ADME, organism-based. Summed up:
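Injected by tail vein in 10% ethanol in saline into adult male SD rats under 2-3% isoflurane/oxygen anesthesia. Rats were killed under anesthesia, n = 4 per time point. Total brain and other tissues were weighed and gamma-counted against a standard dilution of the injectate. Values are %ID/g.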

A short description of data set [2]: Drug uptake in cynomolgus monkey striatum at 296 to 410 MBq administered via venous catheter after 120 mins by microPET imaging in presence of 0.25 mg/kg (-)-vesamicol. It counts as ADME, organism-based, Macaca fascicularis. As to conditions: in vivo, 2 h. Summed up: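 Blocking scan: (-)-vesamicol 0.25 mg/kg was given through the venous catheter 5 min before the tracer (296–410 MBq). The monkey was under isoflurane anesthesia. A 2 h dynamic microPET scan followed, and striatal and cerebellar time-activity curves were generated.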

The test system of the next data set is Liver. Kind of data set: Biodistribution in Sprague-Dawley rat liver at 2.2 MBq/120 uL, iv after 120 mins by gamma counting. In kind it is ADME, organism-based. As to conditions: in vivo, 2 h. Summed up:
(§1)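 Adult male SD rats, isoflurane (2-3%)/oxygen anesthesia, tail-vein injection of ~2.2 MBq/120 μL tracer in 10% ethanol in saline; euthanized under anesthesia at the stated time (n = 4 per time point). Brain dissected into regions, remainder kept for total brain; organs, blood, bone collected and weighed, gamma-counted against a standard dilution of injectate; %ID/g calculated.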

For a further data set, the system named is Muscle tissue. Kind of data set: Biodistribution in Sprague-Dawley rat muscle at 2.2 MBq/120 uL, iv after 60 mins by gamma counting. In kind it is ADME, organism-based. As to conditions: in vivo, 1 h. Summed up: as §1
Data set [3] concerns Pancreas. Kind of data set: Biodistribution in Sprague-Dawley rat pancreas at 2.2 MBq/120 uL, iv after 5 mins by gamma counting. As to conditions: in vivo. In kind it is ADME, organism-based. Summed up:
as §1

The next data set concerns Heart. Kind of data set: Biodistribution in Sprague-Dawley rat heart at 2.2 MBq/120 uL, iv after 30 mins by gamma counting. As to conditions: in vivo, 0.5 h. It counts as ADME, organism-based. The method, boiled down: as §1
The subject of data set [4] is Rattus norvegicus. Kind of data set: Biodistribution in Sprague-Dawley rat fat at 2.2 MBq/120 uL, iv after 5 mins by gamma counting. As to conditions: in vivo. In kind it is ADME, organism-based, Adipose tissue. The method, boiled down: as §1
Data set [5] deals with Rattus norvegicus. Kind of data set: Biodistribution in Sprague-Dawley rat brain stem at 2.2 MBq/120 uL, iv after 5 mins by gamma counting. In kind it is ADME, organism-based. As to conditions: in vivo. Summed up:
as §1

The test system of another data set is Striatum. Kind of data set: Biodistribution in Sprague-Dawley rat striatum at 2.2 MBq/120 uL, iv after 60 mins by gamma counting. In kind it is ADME, organism-based. As to conditions: in vivo, 1 h. The method, boiled down:
as §1

The subject of data set [6] is Kidney. Kind of data set: Biodistribution in Sprague-Dawley rat kidney at 2.2 MBq/120 uL, iv after 120 mins by gamma counting. As to conditions: in vivo, 2 h. In kind it is ADME, organism-based. The method, boiled down:
as §1

Data set [7] has as its system Pancreas. Kind of data set: Biodistribution in Sprague-Dawley rat pancreas at 2.2 MBq/120 uL, iv after 30 mins by gamma counting. In kind it is ADME, organism-based. As to conditions: in vivo, 0.5 h. Summed up: as §1
Data set [8] relates to Pancreas. Kind of data set: Biodistribution in Sprague-Dawley rat pancreas at 2.2 MBq/120 uL, iv after 60 mins by gamma counting. It counts as ADME, organism-based. As to conditions: in vivo, 1 h. The method, boiled down:
as §1

In another data set the test system is Lung. Kind of data set: Biodistribution in Sprague-Dawley rat lung at 2.2 MBq/120 uL, iv after 30 mins by gamma counting. It counts as ADME, organism-based. As to conditions: in vivo, 0.5 h. The method, boiled down:
as §1

Data set [9] relates to Spleen. Kind of data set: Biodistribution in Sprague-Dawley rat spleen at 2.2 MBq/120 uL, iv after 30 mins by gamma counting. In kind it is ADME, organism-based. As to conditions: in vivo, 0.5 h. The method, boiled down: as §1
The subject of data set [10] is Spleen. Kind of data set: Biodistribution in Sprague-Dawley rat spleen at 2.2 MBq/120 uL, iv after 120 mins by gamma counting. In kind it is ADME, organism-based. As to conditions: in vivo, 2 h. Summed up: as §1
For a further data set, the system named is Blood. Kind of data set: Biodistribution in Sprague-Dawley rat blood at 2.2 MBq/120 uL, iv after 60 mins by gamma counting. It counts as ADME, organism-based. As to conditions: in vivo, 1 h. The method, boiled down:
as §1

The test system of a further data set is Plasma. Kind of data set: Metabolic stability in monkey plasma assessed as radioactivity at 15 to 106 MBq after 5 to 60 mins by HPLC analysis. It counts as ADME, cell-free, Macaca mulatta. As to conditions: rhesus monkey.
Data set [11] deals with Kidney. Kind of data set: Biodistribution in Sprague-Dawley rat kidney at 2.2 MBq/120 uL, iv after 60 mins by gamma counting. In kind it is ADME, organism-based. As to conditions: in vivo, 1 h. The method, boiled down: as §1
For data set [12], the system named is Spleen. Kind of data set: Biodistribution in Sprague-Dawley rat spleen at 2.2 MBq/120 uL, iv after 5 mins by gamma counting. It counts as ADME, organism-based. As to conditions: in vivo. Summed up:
as §1

On to `O=C(c1ccc(F)cc1)C1CCN(C2Cc3c(cccc3OCC[18F])CC2O)CC1` (single isomer, unassigned; (-)), for which the Drug uptake is 0.482 % ID/g in the data set with Rattus norvegicus [1]; “Not Active” in data set [2]; 0.382 % ID/g with Liver; 0.253 % ID/g in the data set with Muscle tissue; 1.202 % ID/g with Pancreas [3]; 0.39 % ID/g with Heart. The Drug uptake with Rattus norvegicus [4] came out at 0.144 % ID/g; in the data set with Rattus norvegicus [5] it was 0.683 % ID/g; in the data set with Striatum, 0.819 % ID/g; in the data set with Kidney [6], 0.489 % ID/g; with Pancreas [7], 1.2 % ID/g; in the data set on Pancreas [8], 1.324 % ID/g. For the same molecule, the Drug uptake in the data set on Lung stood at 0.973 % ID/g; with Spleen [9] it was 0.685 % ID/g; in the data set on Spleen [10], 0.376 % ID/g; in the data set with Blood, 0.338 % ID/g; in the data set with Kidney [11], 0.604 % ID/g; in the data set with Spleen [12] it was 1.265 % ID/g. Further, in the data set with Plasma, the Stability came out at 76%.
